Measurements as given in PMC7668563 (International journal of molecular biology (Edmond, Okla.), 2020).
Like-named read-outs stand apart in the source and are kept apart here.

What was measured:
[1] = molecular target: T1, apo-human transferrin (apo-hTf) (Homo sapiens, UniProt P02787); assay: Far-UV circular dichroism titration of apo-hTf, secondary structure content
Procedure, shortened: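 Apo-hTf (4.0×10−7 mol L−1) in 2 mM Tris-HCl pH 7.4 was titrated with a 1.0×10−3 mol L−1 stock of test compound in Tris-HCl/2% DMSO, to final 0–2.4×10−6 mol L−1. Far-UV CD was recorded from 190–250 nm under nitrogen in a 1.0 cm cell: six scans at 100 nm/min. Baseline was buffer ± DMSO at room temperature. α-Helix was derived from MRE at 208 nm; β-sheet and random coil by the CD-RRG method.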

[2] = molecular target: T1, apo-human transferrin (apo-hTf); assay: UV-Vis absorbance titration of apo-hTf; type: binding; settings: for Ka at 280 nm: absorbance at 280 nm; for Association constants, Ka, 280 nm: absorbance of apo-hTf at 280 nm
[3] = molecular target: T1, apo-human transferrin (apo-hTf); assay: Fluorescence resonance energy transfer; type: binding; settings: for Förster critical energy transfer distance R0 / binding distance r (donor-acceptor): k^2=2/3, n=1.336, ØD=0.118; for efficiency of energy transfer E: room temperature, 1.0×10^−5 mol L^−1 each
Procedure, shortened: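 Emission spectrum of 1.0×10−5 mol L−1 apo-hTf and absorption spectrum of 1.0×10−5 mol L−1 test compound were recorded in 20 mM Tris-HCl pH 7.4 at room temperature, 260–450 nm, and their spectral overlap determined. E was calculated from apo-hTf fluorescence without and with equimolar test compound. R0 and donor–acceptor distance r came from Förster equations.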

[4] = system: human breast adenocarcinoma cell line, MCF-7; settings: cited from earlier work
[5] = molecular target: T1, apo-human transferrin (apo-hTf); assay: Thermodynamic parameters of apo-hTf complex formation; type: binding; settings: for ∆H° / ∆S°: pH 7.4, from Ksv at 296-317 K
Procedure, shortened: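 Ksv values were obtained from apo-hTf fluorescence quenching at pH 7.4 at 296, 303, 310 and 317 K. ΔH°, ΔS° and ΔG° were derived from linear regression of ln(Ksv) vs 1/T (Van't Hoff equation).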

[6] = molecular target: T1, apo-human transferrin (apo-hTf); assay: Fluorescence quenching of apo-hTf; type: binding; settings: for biomolecular quenching rate constant kq: kq=Ksv/τ0; for Stern-Volmer quenching constant Ksv / number of binding sites n: pH 7.4; for quenching association constant Ka: pH 7.4, modified Stern-Volmer
Procedure, shortened: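 Intrinsic fluorescence of apo-hTf in Tris-HCl pH 7.4 was titrated with test compound (Tris-HCl/2% DMSO). Conditions: excitation 280 nm, emission 290–500 nm, slits 10/5 nm, 1.0 cm quartz cell, at 296, 303, 310 and 317 K, triplicate titrations. Intensities were corrected for inner filter effect using absorbances at excitation and emission wavelengths. Ksv came from Stern-Volmer plots of F0/F vs [Q]; kq = Ksv/τ0 (τ0 ~1.0×10−8); Ka and n came from the modified Stern-Volmer equation.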

[7] = system: human colorectal adenocarcinoma cell line, HT-29; settings: cited from earlier work

T1 sequence (P02787 20-698): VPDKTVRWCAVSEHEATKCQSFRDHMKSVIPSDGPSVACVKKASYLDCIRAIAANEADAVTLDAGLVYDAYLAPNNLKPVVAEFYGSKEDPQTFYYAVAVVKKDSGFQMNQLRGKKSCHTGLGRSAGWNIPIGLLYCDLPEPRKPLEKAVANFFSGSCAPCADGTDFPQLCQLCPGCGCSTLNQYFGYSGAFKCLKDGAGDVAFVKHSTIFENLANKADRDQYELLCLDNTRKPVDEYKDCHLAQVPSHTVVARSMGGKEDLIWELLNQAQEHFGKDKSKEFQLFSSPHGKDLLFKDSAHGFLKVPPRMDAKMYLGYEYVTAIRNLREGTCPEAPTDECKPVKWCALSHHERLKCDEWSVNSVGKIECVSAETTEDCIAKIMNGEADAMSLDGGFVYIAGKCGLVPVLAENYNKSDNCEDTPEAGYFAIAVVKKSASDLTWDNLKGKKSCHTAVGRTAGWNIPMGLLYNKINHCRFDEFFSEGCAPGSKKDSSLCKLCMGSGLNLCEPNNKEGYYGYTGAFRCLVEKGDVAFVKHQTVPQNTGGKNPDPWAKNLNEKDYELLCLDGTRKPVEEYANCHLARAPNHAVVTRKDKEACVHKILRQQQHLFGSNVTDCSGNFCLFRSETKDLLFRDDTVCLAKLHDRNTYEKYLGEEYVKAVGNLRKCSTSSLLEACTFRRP

N.N.[Cl][Pt][Cl] [(NH3)2Pt(II)Cl2, cis-diamminedichloroplatinum (II), reference compound]
other secondary structure content of apo-hTf ([1]; compound concentration 0.4 (M)): 19.1% | random coil content of apo-hTf ([1]; compound concentration 0.4 (M)): 33.9% | α-helix content of apo-hTf ([1]; compound concentration 0.4 (M)): 28.9% | β-sheet content of apo-hTf ([1]; compound concentration 0.4 (M)): 18.1% | other secondary structure content of apo-hTf ([1]; compound concentration 0.8 (M)): 19.2% | random coil content of apo-hTf ([1]; compound concentration 0.8 (M)): 33.9% | α-helix content of apo-hTf ([1]; compound concentration 0.8 (M)): 28.7% | β-sheet content of apo-hTf ([1]; compound concentration 0.8 (M)): 18.2% | other secondary structure content of apo-hTf ([1]; compound concentration 1.2 (M)): 19.2% | random coil content of apo-hTf ([1]; compound concentration 1.2 (M)): 34% | α-helix content of apo-hTf ([1]; compound concentration 1.2 (M)): 28.5% | β-sheet content of apo-hTf ([1]; compound concentration 1.2 (M)): 18.3% | other secondary structure content of apo-hTf ([1]; compound concentration 1.6 (M)): 19.3% | random coil content of apo-hTf ([1]; compound concentration 1.6 (M)): 34% | α-helix content of apo-hTf ([1]; compound concentration 1.6 (M)): 28.3% | β-sheet content of apo-hTf ([1]; compound concentration 1.6 (M)): 18.4% | other secondary structure content of apo-hTf ([1]; compound concentration 2 (M)): 19.3% | random coil content of apo-hTf ([1]; compound concentration 2 (M)): 34.1% | α-helix content of apo-hTf ([1]; compound concentration 2 (M)): 28.1% | β-sheet content of apo-hTf ([1]; compound concentration 2 (M)): 18.5% | other secondary structure content of apo-hTf ([1]; compound concentration 2.4 (M)): 19.3% | random coil content of apo-hTf ([1]; compound concentration 2.4 (M)): 34.1% | α-helix content of apo-hTf ([1]; compound concentration 2.4 (M)): 28% | β-sheet content of apo-hTf ([1]; compound concentration 2.4 (M)): 18.6% | Ka at 280 nm [2]: 740 M⁻¹ | Association constants, Ka, 280 nm ([2]; pH 7.4): 0.74 10^3 M^−1 | Förster critical energy transfer distance R0 [3]: 7.4 nm | binding distance r (donor-acceptor) [3]: 10.35 nm | efficiency of energy transfer E [3]: 0.118 | IC50 ([4]; read-out: IC50 (±SD), MCF-7, ref 83): 2 µM | IC50 ([4]; read-out: IC50 (±SD), MCF-7, ref 84): 4.6 µM | ∆G° ([5]; 296 K): -4.226 kcal/mol | ∆G° ([5]; 303 K): -4.233 kcal/mol | ∆G° ([5]; 310 K): -4.242 kcal/mol | ∆G° ([5]; 317 K): -4.252 kcal/mol | ∆H° [5]: -3.86 kcal/mol | ∆S° [5]: 5.17 J/mol K | biomolecular quenching rate constant kq ([6]; 296 K): 1.35e+11 M⁻¹ s⁻¹ | Stern-Volmer quenching constant Ksv ([6]; 296 K): 1350 M⁻¹ | number of binding sites n ([6]; 296 K): 0.97 | quenching association constant Ka ([6]; 296 K): 1100 M⁻¹ | biomolecular quenching rate constant kq ([6]; 303 K): 1.1e+11 M⁻¹ s⁻¹ | Stern-Volmer quenching constant Ksv ([6]; 303 K): 1100 M⁻¹ | number of binding sites n ([6]; 303 K): 1.01 | quenching association constant Ka ([6]; 303 K): 1200 M⁻¹ | biomolecular quenching rate constant kq ([6]; 310 K): 9.8e+10 M⁻¹ s⁻¹ | Stern-Volmer quenching constant Ksv ([6]; 310 K): 980 M⁻¹ | number of binding sites n ([6]; 310 K): 1.04 | quenching association constant Ka ([6]; 310 K): 1400 M⁻¹ | biomolecular quenching rate constant kq ([6]; 317 K): 8.6e+10 M⁻¹ s⁻¹ | Stern-Volmer quenching constant Ksv ([6]; 317 K): 860 M⁻¹ | number of binding sites n ([6]; 317 K): 1.07 | quenching association constant Ka ([6]; 317 K): 1600 M⁻¹ | IC50 ([7]; read-out: IC50 (±SD), HT-29, ref 77): 66 µM | IC50 ([7]; read-out: IC50 (±SD), HT-29, ref 84): 23 µM | IC50 ([7]; read-out: IC50 (±SD), HT-29, ref 85): 76 µM

C1CCCC1.C1CCCC1.[Cl][W][Cl] [Cp2WCl2]
other secondary structure content of apo-hTf ([1]; compound concentration 0.4 (M)): 18.3% | random coil content of apo-hTf ([1]; compound concentration 0.4 (M)): 33.7% | α-helix content of apo-hTf ([1]; compound concentration 0.4 (M)): 29.8% | β-sheet content of apo-hTf ([1]; compound concentration 0.4 (M)): 18.2% | other secondary structure content of apo-hTf ([1]; compound concentration 0.8 (M)): 18.4% | random coil content of apo-hTf ([1]; compound concentration 0.8 (M)): 33.8% | α-helix content of apo-hTf ([1]; compound concentration 0.8 (M)): 29.5% | β-sheet content of apo-hTf ([1]; compound concentration 0.8 (M)): 18.3% | other secondary structure content of apo-hTf ([1]; compound concentration 1.2 (M)): 18.6% | random coil content of apo-hTf ([1]; compound concentration 1.2 (M)): 33.9% | α-helix content of apo-hTf ([1]; compound concentration 1.2 (M)): 29.1% | β-sheet content of apo-hTf ([1]; compound concentration 1.2 (M)): 18.4% | other secondary structure content of apo-hTf ([1]; compound concentration 1.6 (M)): 19.1% | random coil content of apo-hTf ([1]; compound concentration 1.6 (M)): 34.1% | α-helix content of apo-hTf ([1]; compound concentration 1.6 (M)): 28.3% | β-sheet content of apo-hTf ([1]; compound concentration 1.6 (M)): 18.5% | other secondary structure content of apo-hTf ([1]; compound concentration 2 (M)): 19.2% | random coil content of apo-hTf ([1]; compound concentration 2 (M)): 34.3% | α-helix content of apo-hTf ([1]; compound concentration 2 (M)): 27.9% | β-sheet content of apo-hTf ([1]; compound concentration 2 (M)): 18.6% | other secondary structure content of apo-hTf ([1]; compound concentration 2.4 (M)): 19.4% | random coil content of apo-hTf ([1]; compound concentration 2.4 (M)): 34.4% | α-helix content of apo-hTf ([1]; compound concentration 2.4 (M)): 27.5% | β-sheet content of apo-hTf ([1]; compound concentration 2.4 (M)): 18.7% | Ka at 280 nm [2]: 2930 M⁻¹ | Ka at 361 nm ([2]; absorbance at 361 nm): 2980 M⁻¹ | Association constants, Ka, 280 nm ([2]; pH 7.4): 2.93 10^3 M^−1 | Association constants, Ka, 361 nm ([2]; absorbance of apo-hTf at 361 nm, pH 7.4): 2.98 10^3 M^−1 | Förster critical energy transfer distance R0 [3]: 4.53 nm | binding distance r (donor-acceptor) [3]: 6.05 nm | efficiency of energy transfer E [3]: 0.15 | IC50 ([4]; read-out: IC50 (±SD), MCF-7, ref 19): 630 µM | ∆G° ([5]; 296 K): -4.343 kcal/mol | ∆G° ([5]; 303 K): -4.498 kcal/mol | ∆G° ([5]; 310 K): -4.653 kcal/mol | ∆G° ([5]; 317 K): -4.809 kcal/mol | ∆H° [5]: 2.24 kcal/mol | ∆S° [5]: 93.12 J/mol K | biomolecular quenching rate constant kq ([6]; 296 K): 1.61e+11 M⁻¹ s⁻¹ | Stern-Volmer quenching constant Ksv ([6]; 296 K): 1610 M⁻¹ | number of binding sites n ([6]; 296 K): 1.16 | quenching association constant Ka ([6]; 296 K): 7800 M⁻¹ | biomolecular quenching rate constant kq ([6]; 303 K): 1.76e+11 M⁻¹ s⁻¹ | Stern-Volmer quenching constant Ksv ([6]; 303 K): 1760 M⁻¹ | number of binding sites n ([6]; 303 K): 1.13 | quenching association constant Ka ([6]; 303 K): 6000 M⁻¹ | biomolecular quenching rate constant kq ([6]; 310 K): 1.89e+11 M⁻¹ s⁻¹ | Stern-Volmer quenching constant Ksv ([6]; 310 K): 1890 M⁻¹ | number of binding sites n ([6]; 310 K): 1.08 | quenching association constant Ka ([6]; 310 K): 4200 M⁻¹ | biomolecular quenching rate constant kq ([6]; 317 K): 2.09e+11 M⁻¹ s⁻¹ | Stern-Volmer quenching constant Ksv ([6]; 317 K): 2090 M⁻¹ | number of binding sites n ([6]; 317 K): 1.04 | quenching association constant Ka ([6]; 317 K): 3200 M⁻¹ | IC50 ([7]; read-out: IC50 (±SD), HT-29, ref 19): 1000 µM
